Experimental data as given in ChEMBL document CHEMBL3792374, “Discovery of a ring-opened derivative of 3-n-butylphthalide bearing NO/H2S-donating moieties as a potential anti-ischemic stroke agent” (Eur J Med Chem, 2016).

Experiments:
[1] = Antiplatelet activity in rabbit platelet-rich plasma assessed as inhibition of ADP-induced platelet aggregation at 0.1 mM preincubated for 5 mins followed by addition of ADP measured within 5 mins by Borns turbidimetric method; assay type: functional; conditions: Oryctolagus cuniculus
Procedure, shortened: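 Rabbit carotid blood was citrated (3.8%, 9:1). PRP was obtained at 500 g for 10 min and PPP at 3000 g for 10 min. PRP was preincubated in duplicate for 5 min at 37 °C with 0.1 mM compound, plus carboxy-PTIO or BSS where indicated. ADP was then added and maximal light transmission recorded within 5 min, within 3 h of blood collection. Inhibition % was calculated versus control. Mean ± SD of three independent experiments.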

[2] = Induction of nitric oxide release in potassium phosphate buffer at pH 7.4 at 0.1 mM after 30 mins by Griess assay; assay type: physicochemical; conditions: pH 7.4, 0.5 h, 100 µM
Procedure, shortened: (§1)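 Compound (0.1 mM) in PBS pH 7.4 containing 2% DMSO and 5.0 mM L-cysteine was held at 37 °C for 15–300 min. Samples were taken every 15 min up to 120 min, then every 30 min. Each sample was reacted with Griess reagent for 10 min at 37 °C and absorbance read at 540 nm. Nitrite was quantified from a nitrite standard curve. Means reported; intra-group variation <10%.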

[3] = Induction of nitric oxide release in potassium phosphate buffer at pH 7.4 at 0.1 mM after 45 mins by Griess assay; assay type: physicochemical; conditions: pH 7.4, 0.75 h, 100 µM; procedure, shortened: as §1
[4] = Induction of nitric oxide release in potassium phosphate buffer at pH 7.4 at 0.1 mM after 60 mins by Griess assay; assay type: physicochemical; conditions: pH 7.4, 1 h, 100 µM; procedure, shortened: as §1
[5] = Induction of nitric oxide release in potassium phosphate buffer at pH 7.4 at 0.1 mM after 75 mins by Griess assay; assay type: physicochemical; conditions: pH 7.4, 1.25 h, 100 µM; procedure, shortened: as §1
[6] = Induction of nitric oxide release in potassium phosphate buffer at pH 7.4 at 0.1 mM after 90 mins by Griess assay; assay type: physicochemical; conditions: pH 7.4, 1.5 h, 100 µM; procedure, shortened: as §1
[7] = Induction of nitric oxide release in potassium phosphate buffer at pH 7.4 at 0.1 mM after 105 mins by Griess assay; assay type: physicochemical; conditions: pH 7.4, 1.75 h, 100 µM; procedure, shortened: as §1
[8] = Induction of nitric oxide release in potassium phosphate buffer at pH 7.4 at 0.1 mM after 120 mins by Griess assay; assay type: physicochemical; conditions: pH 7.4, 2 h, 100 µM; procedure, shortened: as §1
[9] = Induction of nitric oxide release in potassium phosphate buffer at pH 7.4 at 0.1 mM after 150 mins by Griess assay; assay type: physicochemical; conditions: pH 7.4, 2.5 h, 100 µM; procedure, shortened: as §1
[10] = Induction of nitric oxide release in potassium phosphate buffer at pH 7.4 at 0.1 mM after 180 mins by Griess assay; assay type: physicochemical; conditions: pH 7.4, 3 h, 100 µM; procedure, shortened: as §1
[11] = Induction of nitric oxide release in potassium phosphate buffer at pH 7.4 at 0.1 mM after 240 mins by Griess assay; assay type: physicochemical; conditions: pH 7.4, 4 h, 100 µM; procedure, shortened: as §1
[12] = Induction of nitric oxide release in potassium phosphate buffer at pH 7.4 at 0.1 mM after 300 mins by Griess assay; assay type: physicochemical; conditions: pH 7.4, 5 h, 100 µM; procedure, shortened: as §1
Liver [13] = experiment: Induction of hydrogen sulfide release in rat liver homogenate at 100 uM after 30 mins by microplate reader method (reference value: 1.03 to 1.21%); assay type: functional, tissue-based
Procedure, shortened: (§2)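 Compound was incubated at 37 °C for 0–90 min with fresh rat liver homogenate. The reaction was stopped with 1% zinc acetate and 10% trichloroacetic acid. N,N-dimethyl-p-phenylenediamine sulfate in 7.2 M HCl and FeCl3 in 1.2 M HCl were added, and absorbance was read at 670 nm after 10 min. Values were calculated against an NaHS standard curve as cumulative % conversion to H2S, n = 6.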

Liver [14] = experiment: Induction of hydrogen sulfide release in rat liver homogenate at 100 uM after 60 mins by microplate reader method (reference value: 1.03 to 1.21%); assay type: functional, tissue-based; procedure, shortened: as §2
Liver [15] = experiment: Induction of hydrogen sulfide release in rat liver homogenate at 100 uM after 90 mins by microplate reader method (reference value: 1.03 to 1.21%); assay type: functional, tissue-based; procedure, shortened: as §2
[16] = Antiplatelet activity in rabbit platelet-rich plasma assessed as inhibition of ADP-induced platelet aggregation preincubated for 5 mins followed by addition of ADP measured within 5 mins by Borns turbidimetric method; assay type: functional; conditions: Oryctolagus cuniculus
Procedure, shortened: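 Platelet-rich plasma from citrated rabbit carotid blood was preincubated in duplicate at 37 °C for 5 min with compound at 0.1, 0.2, 0.4, 0.8 or 1.6 mM. ADP-induced aggregation was then recorded turbidimetrically, as maximal light transmission within 5 min. Inhibition was calculated versus vehicle control, and IC50 values were derived. Mean ± SD, n = 6, ANOVA/Tukey.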

[17] = Induction of nitric oxide release in potassium phosphate buffer at pH 7.4 at 0.1 mM after 15 mins by Griess assay; assay type: physicochemical; conditions: pH 7.4, 0.25 h, 100 µM; procedure, shortened: as §1
Liver [18] = experiment: Induction of hydrogen sulfide release in rat liver homogenate at 100 uM after 15 mins by microplate reader method (reference value: 1.03 to 1.21%); assay type: functional, tissue-based; procedure, shortened: as §2

Row | Compound | inhibition at 100 µM [1] [%] | Activity [2] [µM] | Activity [3] [µM] | Activity [4] [µM] | Activity [5] [µM] | Activity [6] [µM] | Activity [7] [µM] | Activity [8] [µM] | Activity [9] [µM] | Activity [10] [µM] | Activity [11] [µM] | Activity [12] [µM] | Activity (Liver [13]) [%] | Activity (Liver [14]) [%] | Activity (Liver [15]) [%] | IC50 [16] [µM] | Activity [17] [µM] | Activity (Liver [18]) [%]
1 | S=c1cc(-c2ccc(OCCCCCN3CCNCC3)cc2)ss1 | 16.8 |  |  |  |  |  |  |  |  |  |  |  |  |  |  |  |  | 
2 | CCCCC(OC(=O)CN1CCN(CCCCCCOc2ccc(-c3cc(=S)ss3)cc2)CC1)c1ccccc1C(=O)Oc1ccc(/C=C/C(=O)OCCCCO[N+](=O)[O-])cc1OC (racemic) | 19.7 | 2 | 3.09 | 4 | 4.4 | 4.8 | 5.1 | 5.3 | 5.46 | 5.48 | 5.51 | 5.56 | 1.05 | 1.81 | 1.82 | 390 | 1.45 | 0.95
3 | CCCCC(OC(=O)CCl)c1ccccc1C(=O)Oc1ccc(/C=C/C(=O)OCCO[N+](=O)[O-])cc1OC (racemic) | 18 |  |  |  |  |  |  |  |  |  |  |  |  |  |  |  |  | 
4 | CCCCC(OC(=O)CN1CCN(CCOc2ccc(-c3cc(=S)ss3)cc2)CC1)c1ccccc1C(=O)Oc1ccc(/C=C/C(=O)OCCCCCCO[N+](=O)[O-])cc1OC (racemic) | 19.7 | 4.21 | 5.98 | 6.58 | 7.84 | 8.14 | 8.64 | 8.76 | 9.25 | 9.29 | 9.44 | 9.57 | 2.83 | 3.74 | 3.82 | 210 | 2.37 | 2.62
5 | CCCCC(OC(=O)CN1CCN(CCOc2ccc(-c3cc(=S)ss3)cc2)CC1)c1ccccc1C(=O)Oc1ccc(/C=C/C(=O)OCCO[N+](=O)[O-])cc1OC (racemic) | 19.7 |  |  |  |  |  |  |  |  |  |  |  |  |  |  |  |  | 
6 | CCCCC(OC(=O)CN1CCN(CCCCCOc2ccc(-c3cc(=S)ss3)cc2)CC1)c1ccccc1C(=O)Oc1ccc(/C=C/C(=O)OCCCCCCO[N+](=O)[O-])cc1OC (racemic) | 19.7 |  |  |  |  |  |  |  |  |  |  |  |  |  |  |  |  | 
7 | CCCCC(OC(=O)CN1CCN(CCCOc2ccc(-c3cc(=S)ss3)cc2)CC1)c1ccccc1C(=O)Oc1ccc(/C=C/C(=O)OCCO[N+](=O)[O-])cc1OC (racemic) | 19.7 |  |  |  |  |  |  |  |  |  |  |  |  |  |  |  |  | 
8 | CCCCC(OC(=O)CN1CCN(CCCCCCOc2ccc(-c3cc(=S)ss3)cc2)CC1)c1ccccc1C(=O)Oc1ccc(/C=C/C(=O)OCCO[N+](=O)[O-])cc1OC (racemic) | 19.7 | 3.17 | 4.13 | 4.98 | 5.53 | 5.97 | 6.41 | 6.88 | 7.28 | 7.47 | 7.51 | 7.51 | 1.73 | 2.39 | 2.41 | 430 | 1.96 | 1.6
9 | CCCCC(OC(=O)CN1CCN(CCOc2ccc(-c3cc(=S)ss3)cc2)CC1)c1ccccc1C(=O)Oc1ccc(/C=C/C(=O)OCCCCO[N+](=O)[O-])cc1OC (racemic) | 19.7 |  |  |  |  |  |  |  |  |  |  |  |  |  |  |  |  | 
10 | CCCCC(OC(=O)CN1CCN(CCCCCOc2ccc(-c3cc(=S)ss3)cc2)CC1)c1ccccc1C(=O)Oc1ccc(/C=C/C(=O)OCCCCO[N+](=O)[O-])cc1OC (racemic) | 19.7 |  |  |  |  |  |  |  |  |  |  |  |  |  |  |  |  | 
11 | CCCCC(OC(=O)CN1CCN(CCCCOc2ccc(-c3cc(=S)ss3)cc2)CC1)c1ccccc1C(=O)Oc1ccc(/C=C/C(=O)OCCCCO[N+](=O)[O-])cc1OC (racemic) | 19.7 | 3.86 | 4.58 | 6.13 | 7.04 | 7.45 | 8.3 | 8.37 | 8.32 | 8.34 | 8.25 | 8.37 | 1.85 | 2.71 | 2.72 | 360 | 2.1 | 1.74
12 | CCCCC(OC(=O)CN1CCN(CCCCCOc2ccccc2)CC1)c1ccccc1C(=O)Oc1ccc(/C=C/C(=O)OCCO[N+](=O)[O-])cc1OC (racemic) | 19.8 |  |  |  |  |  |  |  |  |  |  |  |  |  |  |  |  | 
13 | CCCCC(OC(=O)CN1CCN(CCCOc2ccc(-c3cc(=S)ss3)cc2)CC1)c1ccccc1C(=O)Oc1ccc(/C=C/C(=O)OCCCCO[N+](=O)[O-])cc1OC (racemic) | 19.7 | 1.27 | 1.89 | 2.22 | 2.36 | 2.56 | 2.98 | 3.18 | 3.25 | 3.23 | 3.32 | 3.32 | 0.83 | 1.21 | 1.23 | 430 | 0.91 | 0.65
14 | CCCCC(OC(=O)CN1CCN(CCCCCOc2ccc(-c3cc(=S)ss3)cc2)CC1)c1ccccc1C(=O)Oc1ccc(/C=C/C(=O)OC)cc1OC (racemic) | 27.8 |  |  |  |  |  |  |  |  |  |  |  |  |  |  |  |  | 
15 | CCCCC(OC(=O)CN1CCN(CCCOc2ccc(-c3cc(=S)ss3)cc2)CC1)c1ccccc1C(=O)Oc1ccc(/C=C/C(=O)OCCCCCCO[N+](=O)[O-])cc1OC (racemic) | 19.7 |  |  |  |  |  |  |  |  |  |  |  |  |  |  |  |  | 
16 | CCCCC(OC(=O)CN1CCN(CCCCOc2ccc(-c3cc(=S)ss3)cc2)CC1)c1ccccc1C(=O)Oc1ccc(/C=C/C(=O)OCCO[N+](=O)[O-])cc1OC (racemic) | 19.7 |  |  |  |  |  |  |  |  |  |  |  |  |  |  |  |  | 
